Tests used:
Bos taurus = species: Bos taurus; details: 1000 uM
Rattus norvegicus = species: Rattus norvegicus; details: 1000 uM
[1] = biological target: Alpha-galactosidase (Coffea arabica) (UniProt Q42656); details: 1000 uM
[2] = biological target: T1, Tissue alpha-L-fucosidase (Rattus norvegicus) (UniProt P17164); details: 1000 uM
T1 sequence (whole entry): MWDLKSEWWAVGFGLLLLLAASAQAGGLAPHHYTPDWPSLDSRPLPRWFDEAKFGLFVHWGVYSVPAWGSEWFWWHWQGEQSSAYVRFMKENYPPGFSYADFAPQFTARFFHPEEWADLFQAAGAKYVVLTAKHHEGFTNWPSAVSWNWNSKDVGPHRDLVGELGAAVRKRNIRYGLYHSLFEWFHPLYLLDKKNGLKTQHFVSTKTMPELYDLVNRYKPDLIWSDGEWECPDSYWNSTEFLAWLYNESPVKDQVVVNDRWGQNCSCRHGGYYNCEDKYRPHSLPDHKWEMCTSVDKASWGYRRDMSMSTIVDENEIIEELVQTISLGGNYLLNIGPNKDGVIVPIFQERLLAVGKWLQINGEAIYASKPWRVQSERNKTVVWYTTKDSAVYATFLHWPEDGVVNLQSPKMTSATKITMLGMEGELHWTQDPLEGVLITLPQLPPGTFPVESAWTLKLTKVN

[3] = Inhibitory activity measured against beta-galactosidase of bovine liver by colorimetric assay using the D-glucose oxidase-peroxidase method; parameters: species or system Bos taurus; details: in the assay text read “p-nitrophenyl glycoside method” for “D-glucose oxidase-peroxidase method”
Procedure, shortened: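 Activity was measured with the appropriate p-nitrophenyl glycoside as substrate at each enzyme's optimum pH. The reaction was stopped with 400 mM Na2CO3, and released p-nitrophenol was read spectrophotometrically at 400 nm.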

[4] = Inhibitory activity measured against beta-galactosidase of rat intestinal lactase by colorimetric assay using the D-glucose oxidase-peroxidase method
Procedure, shortened: (§1)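 Enzyme source was brush border membranes from the intestine of male Wistar rats. Each activity was run with the appropriate disaccharide as substrate at that enzyme's optimum pH. Released D-glucose was quantified colorimetrically by the glucose oxidase–peroxidase method.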

[5] = Inhibitory activity measured against beta-galactosidase of rat intestinal lactase by colorimetric assay using the D-glucose oxidase-peroxidase method.
Procedure, shortened: as §1

Sequence of Alpha-galactosidase (Coffea arabica) (Q42656 whole entry, looked up): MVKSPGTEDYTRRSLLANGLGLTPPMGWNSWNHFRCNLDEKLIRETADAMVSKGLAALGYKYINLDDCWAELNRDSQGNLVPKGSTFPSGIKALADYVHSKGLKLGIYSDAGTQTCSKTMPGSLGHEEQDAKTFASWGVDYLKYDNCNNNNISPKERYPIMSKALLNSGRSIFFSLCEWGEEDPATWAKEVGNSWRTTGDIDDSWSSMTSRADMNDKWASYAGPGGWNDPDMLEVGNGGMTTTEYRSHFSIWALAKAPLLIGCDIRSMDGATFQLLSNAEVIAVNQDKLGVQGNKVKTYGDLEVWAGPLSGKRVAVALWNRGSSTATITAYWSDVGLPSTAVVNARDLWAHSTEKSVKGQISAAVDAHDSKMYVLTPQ

inhibition (Bos taurus)	inhibition (Rattus norvegicus)	inhibition [1]	inhibition [2]	IC50 [3]	IC50 [4]	IC50 [5]	Structure (SMILES)
< 50%	< 50%	< 50%					OC[C@@H]1N[C@H](CO)[C@@H](O)[C@H](O)[C@@H]1O
< 50%	< 50%	< 50%	< 50%				OC[C@@H]1N[C@H](CO)[C@@H](O)[C@H](O)[C@H]1O
				86 µM	130 µM		OCC1NC(CO)[C@@H](O)C(O)C1O (stereo partly drawn)
			< 50%			290 µM	OC[C@H]1N[C@H](CO)[C@H](O)C(O)[C@H]1O (stereo partly drawn)
< 50%	< 50%	< 50%	< 50%				OC[C@H]1N[C@H](CO)[C@@H](O)[C@H](O)[C@H]1O
< 50%	< 50%	< 50%					OC[C@H]1N[C@H](CO)[C@@H](O)C(O)[C@@H]1O (stereo partly drawn)

Source: ChEMBL document CHEMBL1131015, “Homonojirimycin isomers and N-alkylated homonojirimycins: structural and conformational basis of inhibition of glycosidases” (J Med Chem, 1998)
